The values that follow come from ChEMBL document CHEMBL1145529, “Synthesis of novel quinolone and quinoline-2-carboxylic acid (4-morpholin-4-yl-phenyl)amides: a late-stage diversification approach to potent 5HT1B antagonists” (Bioorg Med Chem, 2007).

Test [1] deals with T1, 5-hydroxytryptamine receptor 1B (Homo sapiens, UniProt P28222). Briefly: Displacement of [3H]GR125743 from 5HT1B receptor transfected in CHO cells. The format is cell-based. An outline of the steps:
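Competition binding used a stably transfected CHO cell line expressing 5HT1B receptor. [3H]-GR125743 was the radioligand, and Ki values were derived from displacement.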
In general terms: In a radioligand displacement assay an active substance lowers the binding of a labelled ligand.

Test [2] deals with T1, 5-hydroxytryptamine receptor 1B. The test can be described thus: Antagonist activity at 5HT1B receptor expressed in CHO cells assessed as effect on 5-HT-induced stimulation of [35S]GTP-gamma-S binding at 10 uM. The format is functional, cell-based. Background: GTPγS resists hydrolysis and so accumulates on activated G proteins.

T1 sequence (P28222 whole entry): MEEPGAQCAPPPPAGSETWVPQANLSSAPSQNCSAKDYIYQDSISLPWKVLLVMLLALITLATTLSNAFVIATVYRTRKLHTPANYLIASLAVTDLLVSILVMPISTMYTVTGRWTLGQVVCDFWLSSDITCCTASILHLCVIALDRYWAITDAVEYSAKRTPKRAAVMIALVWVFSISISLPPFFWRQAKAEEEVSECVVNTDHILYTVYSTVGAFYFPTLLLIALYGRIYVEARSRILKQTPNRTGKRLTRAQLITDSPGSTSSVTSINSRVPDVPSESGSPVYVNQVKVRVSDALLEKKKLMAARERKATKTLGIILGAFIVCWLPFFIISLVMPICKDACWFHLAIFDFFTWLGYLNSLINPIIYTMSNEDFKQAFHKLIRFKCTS

One may read the Ki as a dissociation constant, usually derived from enzyme kinetics or from competition with a known ligand. The low end stands for a stronger hold on the target, the high end for a looser hold on the target. `COc1cc(N2CC[C@@H](N(C)C)C2)c2[nH]c(C(=O)Nc3ccc(N4CCOCC4)cc3)cc(=O)c2c1` yielded a Ki in test [1] of 35 nM.
On the same count and under the same terms, the same measure for `CCN1CCC(N(CC)c2cc(OC)cc3c(=O)cc(C(=O)Nc4ccc(N5CCOCC5)cc4)[nH]c23)C1` (stereo not given): 170 nM.
In turn, `CN1CCN(c2cc(F)cc3c(=O)cc(C(=O)Nc4ccc(N5CCOCC5)cc4)[nH]c23)CC1` returned a Ki in test [1] of 9.3 nM. In addition, the Intrinsic activity in test [2] is -34%.
As for `COc1cc(N(C)C2CCN(C)C2)c2[nH]c(C(=O)Nc3ccc(N4CCOCC4)cc3)cc(=O)c2c1` (stereo not given), the Ki in test [1] was > 1000 nM.
In test [1], `COc1cc(N(C)CCN(C)C)c2[nH]c(C(=O)Nc3ccc(N4CCOCC4)cc3)cc(=O)c2c1` registered a Ki of 392 nM.
As for `COc1cc(N2CCN(C)CC2)c2[nH]c(C(=O)Nc3ccc(N4CCOCC4)cc3)cc(=O)c2c1`, in test [1], the Ki was 3.5 nM. In addition, the Intrinsic activity in test [2] is -34%.
Compound `COc1cc(N2CCN(C)CC2)c2nc(C(=O)Nc3ccc(N4CCOCC4)cc3)cc(N(C)C)c2c1` displayed a Ki in test [1] of 51 nM.
On the same count and under the same terms, the result for `COc1cc(N2CC[C@H](N(C)C)C2)c2[nH]c(C(=O)Nc3ccc(N4CCOCC4)cc3)cc(=O)c2c1` reads > 1000 nM.
`COc1cc(N(C)CCCN(C)C)c2[nH]c(C(=O)Nc3ccc(N4CCOCC4)cc3)cc(=O)c2c1`: the Ki in test [1] came to 292 nM. This counts as sub-micromolar.
Consider `COc1cc(C(=O)Nc2ccc(N3CCOCC3)cc2)nc2c(N3CCN(C)CC3)cc(F)cc12`, for which, in test [1], the Ki was found to be 30 nM.
Same read-out and setting: the same measure for `CNc1cc(C(=O)Nc2ccc(N3CCOCC3)cc2)nc2c(N3CCN(C)CC3)cc(OC)cc12`: 1300 nM.
For the compound `COc1cc(N2CCCN(C)CC2)c2[nH]c(C(=O)Nc3ccc(N4CCOCC4)cc3)cc(=O)c2c1`, the affinity in test [1] corresponds to a Ki of 0.9 nM. In test [2], the Intrinsic activity was -34%.
